Measurements published in paper PMC6930338 (Journal of autoimmunity, 2019).
Positions count from the first letter of the chain named. Where no end group is shown, it is not given here.

What was measured:
[1] = target: T1, HLA-DPA1*01:03/ HLA-DPB1*04:01 (Homo sapiens, UniProt P04440+P20036); assay: In vitro competitive peptide binding to purified MHC class II
T1 sequence (P20036 29-260): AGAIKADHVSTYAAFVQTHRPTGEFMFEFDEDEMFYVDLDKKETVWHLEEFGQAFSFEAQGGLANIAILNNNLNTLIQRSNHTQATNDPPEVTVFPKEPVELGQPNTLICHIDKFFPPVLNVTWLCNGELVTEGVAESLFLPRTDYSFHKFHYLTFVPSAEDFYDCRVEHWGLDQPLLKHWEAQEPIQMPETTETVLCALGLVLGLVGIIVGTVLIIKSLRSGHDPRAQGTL
T1 sequence (P04440 30-258): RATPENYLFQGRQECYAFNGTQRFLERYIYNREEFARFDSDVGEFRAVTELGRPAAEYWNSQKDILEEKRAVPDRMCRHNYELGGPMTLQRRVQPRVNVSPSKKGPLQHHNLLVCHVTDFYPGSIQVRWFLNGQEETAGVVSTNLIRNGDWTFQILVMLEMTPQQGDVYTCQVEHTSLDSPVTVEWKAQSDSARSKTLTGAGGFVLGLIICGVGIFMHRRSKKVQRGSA
Summary of the method: (§1)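 Candidate MPO peptides were picked by IEDB in silico prediction and then tested in vitro. Each peptide's inhibition of binding of a high-affinity radiolabeled peptide to purified HLA-DPB1*04:01 or HLA-DRB4*01:01 class II molecules was measured.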

HLA-DRB4*01:01/ *01:03 = HLA-DRB4*01:01/ *01:03 (Homo sapiens, UniProt P01903+P13762, G164S); assay: as above
Summary of the method: as §1

[2] = target: T2, HLA-DPA1*01:03/ HLA-DPB1*04:02 (Homo sapiens, UniProt P04440+P20036, A65V/A84D/A85E/L207M); assay: In vitro competitive peptide binding to purified MHC class II
T2 sequence (P20036 29-260): T1 sequence (P20036 29-260)
T2 sequence (P04440 30-258 A65V/A84D/A85E): T1 sequence (P04440 30-258) with A36V, A55D, A56E

[3] = target: HLA-DRB5*01:01/ *01:02/ *02:02 (Homo sapiens, UniProt P01903+Q30154); assay: as above
HLA-DRB1*03:04/ *03:07 = HLA-DRB1*03:04/ *03:07 (Homo sapiens, UniProt P01903+P01911, A100K/A102G/A103R/A169T/F55Y/I96L/K41T/L162R/M171V/P40S/Q125H/Q178H/Q39Y/R42S/T106N/T262R/W38E/Y61H); assay: as above
HLA-DRB1*04:01-*04:13 = HLA-DRB1*04:01-*04:13 (Homo sapiens, UniProt P01903+P01911, A100K/A169T/F76Y/I96L/K127E/L162R/M171V/N62H/P40V/Q125Y/R42H/S133A/S149N/S66Y/V115G/V209L/W38E); assay: as above
[4] = Peptide solubility noted during ELISA optimization; assay type: physicochemical; conditions: qualitative; follow-up testing and optimization of ELISA

| IC50 [1] [µM] | IC50 (HLA-DRB4*01:01/ *01:03) [µM] | IC50 [2] [µM] | IC50 [3] [µM] | IC50 (HLA-DRB1*03:04/ *03:07) [µM] | IC50 (HLA-DRB1*04:01-*04:13) [µM] | Solubility compared with MPO447–459 [4] | Compound |
| --- | --- | --- | --- | --- | --- | --- | --- |
| 5.62 | 0.725 | 1.34 | 0.005 | 2.97 | 0.002 |  | CC[C@H](C)[C@H](NC(=O)[C@H](CCCNC(=N)N)NC(=O)[C@@H]1CCCN1)C(=O)N[C@@H](C)C(=O)N[C@@H](CC(N)=O)C(=O)N[C@H](C(=O)N[C@@H](Cc1ccccc1)C(=O)N[C@H](C(=O)N[C@@H](CC(N)=O)C(=O)N[C@@H](C)C(=O)N[C@@H](Cc1ccccc1)C(=O)N[C@@H](CCCNC(=N)N)C(=O)N[C@@H](Cc1ccc(O)cc1)C(=O)NCC(=O)N[C@@H](Cc1c[nH]cn1)C(=O)O)[C@@H](C)O)C(C)C [MPO488–502] |
| 1.09 | 0.381 | 0.91 | 1.18 | 70 | 4.14 |  | DQERSLMFMQWGQLL [MPO245–259] |
| 53.7 | 9.35 | 19.4 | 1.44 | 31.1 | 0.933 |  | GEKLYQEARKIVGAM [MPO413–427, reference compound] |
| 0.038 | 0.017 |  |  |  |  |  | IKAVRIYIGDVMRQT [MPO447–461scramble, reference compound] |
| 0.409 | 0.217 | 0.826 | 0.081 | 11 | 0.016 |  | MPELTSMHTLLLREH [MPO409–423] |
| 12 | 0.068 | 2.48 | 0.029 | 32.8 | 0.008 |  | PILRGLMATPAKLNR [MPO545–559] |
| 1.05 | 0.253 |  |  |  |  |  | PRWDGERLYQEARKIVGAMV [MPO435–454] |
| 7.12 | 0.876 | 6.17 | 0.321 | 14.5 | 0.433 |  | PVAATRTAVRAADYL [MPO105–119] |
| 0.098 | 0.24 | 0.074 | 1.21 | 13.9 | 0.046 | improved solubility | RKIVGAMVQIITYRD [MPO447–461] |
